For series [1], the species on record is Rattus norvegicus. The series is described as follows: Antidiuretic activity in rat. It counts as functional, Urine. The procedure, abridged:
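Anesthetized male rats, Jeffers et al. method as modified by Sawyer. Specific activity is obtained against the USP standard using a Schild four-point design or matches. Reported as USP U/mg ± SEM, five animals per determination.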

Series [2] is filed under the species Oryctolagus cuniculus. Description: Induction of oxytocic activity in rabbit assessed as milk ejection. It is filed as functional.
The test system of series [3] is Gallus gallus. The series is described as follows: Induction of vasodepressor activity in conscious chicken. It counts as functional.
The species named for series [4] is Rattus norvegicus. The series is described as follows: Pressor activity in rat. It counts as functional. In short, it runs like this:
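Anesthetized male rats, per the U.S. Pharmacopeia. Potency is estimated by matches, with the USP posterior pituitary standard always injected before the analogue. Before each analogue dose, several standard doses are confirmed to give reproducible, unattenuated responses. Reported as USP U/mg ± SEM, five animals.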

Series [5] concerns the target T1, Oxytocin receptor (Rattus norvegicus) (UniProt P70536).
T1 sequence (whole entry): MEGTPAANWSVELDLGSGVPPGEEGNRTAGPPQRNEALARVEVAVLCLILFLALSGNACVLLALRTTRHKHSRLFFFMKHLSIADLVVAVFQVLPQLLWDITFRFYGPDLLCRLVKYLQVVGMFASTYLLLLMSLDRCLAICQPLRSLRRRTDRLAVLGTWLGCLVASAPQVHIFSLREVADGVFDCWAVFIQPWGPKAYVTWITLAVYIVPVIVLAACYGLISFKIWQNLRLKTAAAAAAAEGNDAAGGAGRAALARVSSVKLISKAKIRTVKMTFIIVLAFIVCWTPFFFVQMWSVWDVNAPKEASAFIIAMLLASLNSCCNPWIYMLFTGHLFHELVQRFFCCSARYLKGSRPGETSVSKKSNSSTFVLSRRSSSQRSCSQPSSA
The series is described as follows: Activity at rat oxytocin receptor in rat uterus assessed as uterotonic activity. It counts as tissue-based. The procedure, abridged:
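Isolated uterine horns from virgin rats in natural estrus, Holton method as modified by Munsick, bathed in Mg²⁺-free van Dyke–Hastings solution. Specific activity is derived against the USP standard by a Schild four-point design or by matches. Expressed as USP U/mg ± SEM, with at least three animals per determination.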

Series [6] has as its system Rattus norvegicus. The series is described as follows: Induction of vasodepressor activity in anesthetized male rat at 0.5 mg.
The target of series [7] is T2, Oxytocin receptor (Homo sapiens) (UniProt P30559).
T2 sequence (whole entry): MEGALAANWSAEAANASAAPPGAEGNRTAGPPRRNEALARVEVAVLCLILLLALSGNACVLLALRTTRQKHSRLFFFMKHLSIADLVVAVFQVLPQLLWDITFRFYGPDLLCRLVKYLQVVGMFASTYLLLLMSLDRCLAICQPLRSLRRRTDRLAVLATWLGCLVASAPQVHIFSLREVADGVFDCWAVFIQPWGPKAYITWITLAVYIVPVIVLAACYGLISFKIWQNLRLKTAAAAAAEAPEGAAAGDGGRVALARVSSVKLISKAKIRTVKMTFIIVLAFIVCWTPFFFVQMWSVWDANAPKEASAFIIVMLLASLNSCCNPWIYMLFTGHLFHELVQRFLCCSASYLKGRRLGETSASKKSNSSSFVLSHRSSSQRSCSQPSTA
The series is described as follows: Activity at oxytocin receptor (unknown origin) assessed as oxytocic activity.

A short description of series [8]: Drug metabolism in rat uterine homogenate assessed as compound inactivation after 60 mins. It is filed as ADME, tissue-based, Uterus. As to conditions: read-out: Drug metabolism.
The nature of series [9]: Drug metabolism in rat uterine homogenate assessed as compound inactivation after 30 mins. It counts as ADME, tissue-based, Uterus. As to conditions: read-out: Drug metabolism.
The species named for series [10] is Rattus norvegicus. The series is described as follows: Pressor activity in rat after 45 mins. It is filed as functional, organism-based.

Among the data in ChEMBL document CHEMBL3272081, “Oxytocin analogues with combined high smooth muscle and negligible antidiuretic activities. Investigation of position 7 in neurohypophyseal hormones” (J Med Chem, 1976) are Activity and metabolised values, retold here.

Each structure is given as a SMILES string. The source made the active and inactive calls. No cut-off for these calls is given here. Bridge positions count the residues as written; N and C are the ends. Square brackets hold non-standard residues; d marks the D form. Peptide text beside a SMILES is read from it. Mpa = O=C(O)CCS

For the compound `CC[C@H](C)[C@@H]1NC(=O)[C@H](Cc2ccc(O)cc2)NC(=O)CCSSC[C@@H](C(=O)N2CCC[C@H]2C(=O)N[C@@H](CC(C)C)C(=O)NCC(N)=O)NC(=O)[C@H](CC(N)=O)NC(=O)[C@H](CCC(N)=O)NC1=O`, the Activity in series [1] was 19 USP-U/mg; in [2] it was 541 USP-U/mg; in series [3], 975 USP-U/mg; in [4], 1.44 USP-U/mg; in series [5], 803 USP-U/mg.

For the compound `CC[C@H](C)[C@@H]1NC(=O)[C@H](Cc2ccc(O)cc2)NC(=O)[C@@H](N)CSSC[C@@H](C(=O)N[C@@H](C)C(=O)N[C@@H](CC(C)C)C(=O)NCC(N)=O)NC(=O)[C@H](CC(N)=O)NC(=O)[C@H](CCC(N)=O)NC1=O` (H-CYIQNCALG-NH2; disulfide 1-6), the Activity in series [1] was found to be 0.08 USP-U/mg; in series [3], 4.8 USP-U/mg; in series [4], 0.4 USP-U/mg; in series [5], 22 USP-U/mg.

In the case of `CC[C@H](C)[C@@H]1NC(=O)[C@H](Cc2ccc(O)cc2)NC(=O)[C@@H](N)CSSC[C@@H](C(=O)NCC(=O)N[C@@H](CC(C)C)C(=O)NCC(N)=O)NC(=O)[C@H](CC(N)=O)NC(=O)[C@H](CCC(N)=O)NC1=O` (H-CYIQNCGLG-NH2; disulfide 1-6), the Activity result in series [1] is “<=0.01 USP-U/mg”; in [6] it was 25 mmHg; in [7], 68 U/mg; in [2], 224 USP-U/mg; in [3], 5.3 USP-U/mg; in [4] it was 0.3 USP-U/mg. The Activity in series [5] turned out to be 65 USP-U/mg.

Take `CC[C@H](C)[C@@H]1NC(=O)[C@H](Cc2ccc(O)cc2)NC(=O)CCSSC[C@@H](C(=O)N[C@@H](C)C(=O)N[C@@H](CC(C)C)C(=O)NCC(N)=O)NC(=O)[C@H](CC(N)=O)NC(=O)[C@H](CCC(N)=O)NC1=O` ([Mpa]YIQNCALG-NH2; disulfide 1-6): the Activity in series [1] was 0.17 USP-U/mg; in series [3] it was 9.8 USP-U/mg; in [4] it was 0.5 USP-U/mg; in series [5], 123 USP-U/mg.

As to `CC[C@H](C)[C@@H]1NC(=O)[C@H](Cc2ccc(O)cc2)NC(=O)CCSSC[C@@H](C(=O)NCC(=O)N[C@@H](CC(C)C)C(=O)NCC(N)=O)NC(=O)[C@H](CC(N)=O)NC(=O)[C@H](CCC(N)=O)NC1=O` ([Mpa]YIQNCGLG-NH2; disulfide 1-6), the Activity in series [1] is 0.062 USP-U/mg; in series [3], 17 USP-U/mg; in series [4], 0.5 USP-U/mg; in series [5] it was 355 USP-U/mg. Moreover, the metabolised at 1 h in series [8] amounted to 30%. Also, in [9], the metabolised at 0.5 h stood at 3%.

On to `CC[C@H](C)[C@@H]1NC(=O)[C@H](Cc2ccc(O)cc2)NC(=O)[C@@H](N)CSSC[C@@H](C(=O)N2CCC[C@H]2C(=O)N[C@@H](CC(C)C)C(=O)NCC(N)=O)NC(=O)[C@H](CC(N)=O)NC(=O)[C@H](CCC(N)=O)NC1=O` [OXYTOCIN], for which the Activity stood at 2.7 USP-U/mg in series [1]; 440 USP-U/mg in series [2]; 507 USP-U/mg in series [3]; 3.1 USP-U/mg in series [4]; 546 USP-U/mg in [5]. The result in series [10] was Active.
